In ChEMBL document CHEMBL1123124, “New antihistaminic N-heterocyclic 4-piperidinamines. 2. Synthesis and antihistaminic activity of 1-[(4-fluorophenyl)methyl]-N-(4-piperidinyl)-1H-benzimidazol-2-a mines” (1985):

How the values were obtained:
Format in all cases: functional
[1] = test system: Rattus norvegicus; assay: In vivo antihistaminic activity using compound 48/80 induced lethality test after 1 hr of subcutaneous administration in rat; conditions: sc
Method in brief: (§1)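 Protection was survival for 4 h after challenge. ED50 with confidence limits was calculated by Finney from five rats per dose and at least three doses of a geometric series (0.0025–40 mg/kg). Estimated ED50 used at least two rats per dose.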

[2] = test system: Rattus norvegicus; assay: In vivo antihistaminic activity using compound 48/80 induced lethality test in rat after 2 hr of oral administration; method in brief: as §1
[3] = test system: Cavia porcellus; assay: In vivo histamine induced lethality after 24 hours of iv administration in guinea pig
[4] = test system: Cavia porcellus; assay: In vivo histamine induced lethality after 8 hours of iv administration in guinea pig
[5] = test system: Rattus norvegicus; assay: Inhibition of serotonin skin reaction in rat after 2 hr of oral administration.
Method in brief: (§2)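 Test compound or solvent given orally to rats 2 h before four intradermal injections into clipped back: two of 50 μL histamine dihydrochloride (1 mg/mL in saline), two of 50 μL serotonin (2 μg/mL in saline). Then iv 0.5 mL of 0.5% trypan blue. Bluing of skin reactions scored 30 min later.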

[6] = test system: Rattus norvegicus; assay: Inhibition of mydriatic activity in rat after 2 hr of oral administration.
[7] = test system: Cavia porcellus; assay: In vivo histamine induced lethality after 3 hours of iv administration in guinea pig
[8] = test system: Rattus norvegicus; assay: Inhibition of histamine skin reaction in rat after 2 hr of oral administration.; method in brief: as §2
[9] = test system: Rattus norvegicus; assay: Inhibition of serotonin skin reaction in rat after 2 hr of subcutaneous administration.; conditions: sc
[10] = test system: Rattus norvegicus; assay: Inhibition of mydriatic activity in rat after 2 hr of intraperitoneal administration; conditions: ip
[11] = test system: Rattus norvegicus; assay: Inhibition of histamine skin reaction in rat after 2 hr of subcutaneous administration.; conditions: sc

Structure (SMILES) | ED50 [1] | ED50 [2] | further results
Cl.Fc1ccc(Cn2c(NC3CCN(CCc4ccccc4)CC3)nc3ccccc32)cc1 | 0.31 mg/kg | 0.63 mg/kg | –
O=C(OCc1ccccc1)Oc1ccc(CCN2CCC(Nc3nc4ccccc4n3Cc3ccc(F)cc3)CC2)cc1 | 0.31 mg/kg | 0.16 mg/kg | –
Fc1ccc(Cn2c(NC3CCN(CCc4ccccc4)CC3)nc3cc(Cl)ccc32)cc1 | > 2.5 mg/kg | – | –
O=C(NCCN1CCC(Nc2nc3ccccc3n2Cc2ccc(F)cc2)CC1)c1ccc(F)cc1 | 0.31 mg/kg | 2.5 mg/kg | –
COc1ccc(OCCCN2CCC(Nc3nc4ccccc4n3Cc3ccc(F)cc3)CC2)cc1 | 0.31 mg/kg | 0.31 mg/kg | –
Cl.Fc1ccc(Cn2c(NC3CCN(CCN4CCOCC4)CC3)nc3ccccc32)cc1 | 0.31 mg/kg | 2.5 mg/kg | –
OC(COc1ccccc1)CN1CCC(Nc2nc3ccccc3n2Cc2ccc(F)cc2)CC1 (configuration not stated) | 0.63 mg/kg | 1.25 mg/kg | –
O=c1[nH]c2ccccc2n1CCCN1CCN(C(c2ccccc2)c2ccccc2)CC1 [OXATOMIDE] | – | – | ED50 [3]: > 5 mg/kg; ED50 [4]: 1.25 mg/kg; ED50 [5]: 32.6 mg/kg; ED50 [6]: > 160 mg/kg; ED50 [7]: 0.2 mg/kg; ED50 [8]: 9.36 mg/kg
Cl.O=C(COc1ccc(CCN2CCC(Nc3nc4ccccc4n3Cc3ccc(F)cc3)CC2)cc1)N1CCCCC1 | 1.25 mg/kg | 1.25 mg/kg | –
CC(Cc1ccccc1)N1CCC(Nc2nc3ccccc3n2Cc2ccc(F)cc2)CC1 (configuration not stated) | 2.5 mg/kg | – | –
COc1ccc(CCN2CCC(Nc3nc4ccccc4n3Cc3ccc(F)cc3)CC2)cc1OC | 1.25 mg/kg | 0.16 mg/kg | –
COc1cccc(CCN2CCC(Nc3nc4ccccc4n3Cc3ccc(F)cc3)CC2)c1.Cl | 0.31 mg/kg | 0.31 mg/kg | –
O=C(Cc1ccccc1)Oc1ccc(CCN2CCC(Nc3nc4ccccc4n3Cc3ccc(F)cc3)CC2)cc1 | 0.31 mg/kg | 0.08 mg/kg | –
CCCCOc1ccccc1OCC(O)CN1CCC(Nc2nc3ccccc3n2Cc2ccc(F)cc2)CC1 (configuration not stated) | 2.5 mg/kg | – | –
C=CCOc1ccc(CCN2CCC(Nc3nc4ccccc4n3Cc3ccc(F)cc3)CC2)cc1.Cl | 2.5 mg/kg | – | –
COC(=O)Oc1ccc(CCN2CCC(Nc3nc4ccccc4n3Cc3ccc(F)cc3)CC2)cc1 | 0.16 mg/kg | 0.16 mg/kg | –
CC(=O)c1ccc(OCC(O)CN2CCC(Nc3nc4ccccc4n3Cc3ccc(F)cc3)CC2)cc1 (configuration not stated) | 0.63 mg/kg | 1.25 mg/kg | –
Oc1nc2ccccc2n1CCCN1CCC(Nc2nc3ccccc3n2Cc2ccc(F)cc2)CC1 | 0.31 mg/kg | 1.25 mg/kg | –

Structure (SMILES) | ED50 [1] | ED50 [2] | further results
Cc1cc(CCN2CCC(Nc3nc4ccccc4n3Cc3ccc(F)cc3)CC2)ccc1O.Cl | 0.08 mg/kg | 0.16 mg/kg | –
Fc1ccc(Cn2c(NC3CCN(CCc4cccc5ccccc45)CC3)nc3ccccc32)cc1 | 1.25 mg/kg | 0.63 mg/kg | –
CCn1nnn(CCN2CCC(Nc3nc4ccccc4n3Cc3ccc(F)cc3)CC2)c1=O | 0.16 mg/kg | > 2.5 mg/kg | –
COc1cccc(OC)c1OCC(O)CN1CCC(Nc2nc3ccccc3n2Cc2ccc(F)cc2)CC1 (configuration not stated) | 0.63 mg/kg | 1.25 mg/kg | –
NC(=O)COc1ccc(CCN2CCC(Nc3nc4ccccc4n3Cc3ccc(F)cc3)CC2)cc1 | 1.25 mg/kg | 2.5 mg/kg | –
CSc1ccc(CCN2CCC(Nc3nc4ccccc4n3Cc3ccc(F)cc3)CC2)cc1 | 0.63 mg/kg | 1.25 mg/kg | –
CNC(=O)Oc1ccc(CCN2CCC(Nc3nc4ccccc4n3Cc3ccc(F)cc3)CC2)cc1 | 1.25 mg/kg | 2.5 mg/kg | –
CN1CCC(Nc2nc3ccccc3n2Cc2ccc(F)cc2)CC1 | 0.16 mg/kg | 2.5 mg/kg | ED50 [9]: ≥ 0.63 mg/kg; ED50 [10]: > 40 mg/kg; ED50 [11]: 0.04 mg/kg
Fc1ccc(Cn2c(NC3CCN(CCCNc4ccccc4)CC3)nc3ccccc32)cc1 | 0.63 mg/kg | 2.5 mg/kg | –
Fc1ccc(Cn2c(NC3CCN(CCC=C4c5ccccc5CCc5ccccc54)CC3)nc3ccccc32)cc1 | > 2.5 mg/kg | – | –
O=C(OCCN1CCC(Nc2nc3ccccc3n2Cc2ccc(F)cc2)CC1)N1CCOCC1 | 0.31 mg/kg | 2.5 mg/kg | –
Cl.N#CCOc1ccc(CCN2CCC(Nc3nc4ccccc4n3Cc3ccc(F)cc3)CC2)cc1 | 0.63 mg/kg | 0.08 mg/kg | –
Cc1cc(CCN2CCC(Nc3nc4ccccc4n3Cc3ccc(F)cc3)CC2)ccc1OCc1ccccc1 | > 2.5 mg/kg | – | –
Fc1ccc(Cn2c(NC3CCN(CCNCc4ccccc4)CC3)nc3ccccc32)cc1 | 1.25 mg/kg | > 2.5 mg/kg | –
CCOC(=O)COc1ccc(CCN2CCC(Nc3nc4ccccc4n3Cc3ccc(F)cc3)CC2)cc1 | 0.16 mg/kg | > 2.5 mg/kg | –
Br.Br.Fc1ccc(Cn2c(NC3CCNCC3)nc3ccccc32)cc1 | 0.056 mg/kg | 1.02 mg/kg | –
CCOc1ccc(CCN2CCC(Nc3nc4ccccc4n3Cc3ccc(F)cc3)CC2)cc1 | 1.25 mg/kg | 0.16 mg/kg | –
COC(=O)COc1ccc(CCN2CCC(Nc3nc4ccccc4n3Cc3ccc(F)cc3)CC2)cc1 | 2.5 mg/kg | – | –
